# Assay results published in ChEMBL document CHEMBL2157922, “Synthesis and antifungal activity of diverse C-2 pyridinyl and pyridinylvinyl substituted quinolines” (2012).
# Experiments:
# [1] = test system: Candida albicans; assay: Antifungal activity against Candida albicans ATCC 10231 at 7.8 ug/ml after 24 hrs; assay type: functional; conditions: ATCC 10231, 24 h
# In short: (§1)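 C. albicans was grown in 96-well RPMI-1640 broth microdilution with compound wells diluted from DMSO stocks. Growth wells with matched DMSO and sterility wells were included. After 24 h at 30 °C in a moist, dark chamber, OD405 was read. % inhibition = 100 − (CTW − SCW)/(GCW − SCW) OD, done in duplicate.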
# [2] = test system: Nannizzia gypsea; assay: Antifungal activity against Microsporum gypseum CCC 115 after 48 hrs by broth microdilution technique; assay type: functional; conditions: CCC 115, 48 h
# In short: (§2)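 Moulds and dermatophytes were run by CLSI broth microdilution in MOPS-buffered RPMI-1640 at pH 7.0. Aspergillus was incubated at 30 °C and dermatophytes at 28–30 °C, in a moist, dark chamber. MIC100, the lowest concentration with no visible growth, was read visually at a time set by growth of the control fungus.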
# [3] = test system: Pichia kudriavzevii; assay: Antifungal activity against Candida krusei CCC 117 after 48 hrs by broth microdilution technique; assay type: functional; conditions: CCC 117, 48 h
# [4] = test system: Candida albicans; assay: Antifungal activity against Candida albicans CCC 125 after 48 hrs by broth microdilution technique; assay type: functional; conditions: CCC 125, 48 h
# [5] = test system: Candida albicans; assay: Antifungal activity against Candida albicans CCC 126 after 48 hrs by broth microdilution technique; assay type: functional; conditions: CCC 126, 48 h
# [6] = test system: Candida albicans; assay: Antifungal activity against Candida albicans ATCC 10231 at 15.6 ug/ml after 24 hrs; assay type: functional; conditions: ATCC 10231, 24 h; in short: as §1
# [7] = test system: Candida albicans; assay: Antifungal activity against Candida albicans ATCC 10231 after 48 hrs by broth microdilution technique; assay type: functional; conditions: ATCC 10231, 48 h
# In short: (§3)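 Yeasts were tested by CLSI broth microdilution in RPMI-1640 buffered to pH 7.0 with MOPS, with compound from 250 down to 0.98 in DMSO stocks. Trays were held at 30 °C in a moist, dark chamber. MIC100, the lowest concentration giving total visual inhibition against the growth control, was read by eye at 48 h.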
# [8] = test system: Candida tropicalis; assay: Antifungal activity against Candida tropicalis CCC 131 after 48 hrs by broth microdilution technique; assay type: functional; conditions: CCC 131, 48 h
# [9] = test system: Cryptococcus neoformans; assay: Antifungal activity against Cryptococcus neoformans ATCC 32264 at 31.2 ug/ml after 48 hrs; assay type: functional; conditions: ATCC 32264, 48 h
# In short: (§4)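 C. neoformans was tested by 96-well RPMI-1640 microdilution, with DMSO-matched growth and sterility control wells. Plates were incubated 48 h at 30 °C in a moist, dark chamber and read at OD405. % inhibition = 100 − (CTW − SCW)/(GCW − SCW), in duplicate. For the clinical isolates, MIC80 and MIC50 are the lowest concentrations giving 80% and 50% inhibition.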
# [10] = test system: Candida albicans; assay: Antifungal activity against Candida albicans CCC 129 after 48 hrs by broth microdilution technique; assay type: functional; conditions: CCC 129, 48 h
# [11] = test system: Candida parapsilosis; assay: Antifungal activity against Candida parapsilosis CCC 124 after 48 hrs by broth microdilution technique; assay type: functional; conditions: Lodderomyces parapsilosis, CCC 124, 48 h
# [12] = test system: Candida albicans; assay: Antifungal activity against Candida albicans CCC 130 after 24 hrs by broth microdilution technique; conditions: CCC 130, 24 h
# [13] = test system: Trichophyton rubrum; assay: Antifungal activity against Trichophyton rubrum CCC 113 after 48 hrs by broth microdilution technique; assay type: functional; conditions: CCC 113, 48 h
# [14] = test system: Cryptococcus neoformans; assay: Antifungal activity against Cryptococcus neoformans ATCC 32264 at 15.6 ug/ml after 48 hrs; assay type: functional; conditions: ATCC 32264, 48 h; in short: as §4
# [15] = test system: Nakaseomyces glabratus; assay: Antifungal activity against Candida glabrata CCC 115 after 48 hrs by broth microdilution technique; assay type: functional; conditions: CCC 115, 48 h
# [16] = test system: Candida albicans; assay: Antifungal activity against Candida albicans CCC 130 after 48 hrs by broth microdilution technique; assay type: functional; conditions: CCC 130, 48 h
# [17] = test system: Cryptococcus neoformans; assay: Antifungal activity against Cryptococcus neoformans IM 983036 after 48 hrs by broth microdilution technique; assay type: functional; conditions: IM 983036, 48 h; in short: as §4
# [18] = test system: Cryptococcus neoformans; assay: Antifungal activity against Cryptococcus neoformans ATCC 32264 at 3.9 ug/ml after 48 hrs; assay type: functional; conditions: ATCC 32264, 48 h; in short: as §4
# [19] = test system: Aspergillus flavus; assay: Antifungal activity against Aspergillus flavus ATCC 9170 after 48 hrs by broth microdilution technique; assay type: functional; conditions: ATCC 9170, 48 h; in short: as §2
# [20] = test system: Aspergillus niger; assay: Antifungal activity against Aspergillus niger ATCC 9029 after 48 hrs by broth microdilution technique; assay type: functional; conditions: ATCC 9029, 48 h; in short: as §2
# [21] = test system: Cryptococcus neoformans; assay: Antifungal activity against Cryptococcus neoformans IM 042074 after 48 hrs by broth microdilution technique; assay type: functional; conditions: IM 042074, 48 h; in short: as §4
# [22] = test system: Cryptococcus neoformans; assay: Antifungal activity against Cryptococcus neoformans IM 972751 after 48 hrs by broth microdilution technique; assay type: functional; conditions: IM 972751, 48 h; in short: as §4
# [23] = test system: Cryptococcus neoformans; assay: Antifungal activity against Cryptococcus neoformans IM 00319 after 48 hrs by broth microdilution technique; assay type: functional; conditions: IM 00319, 48 h; in short: as §4
# [24] = test system: Candida albicans; assay: Antifungal activity against Candida albicans CCC 127 after 48 hrs by broth microdilution technique; assay type: functional; conditions: CCC 127, 48 h
# [25] = test system: Trichophyton mentagrophytes; assay: Antifungal activity against Trichophyton mentagrophytes ATCC 9972 after 48 hrs by broth microdilution technique; assay type: functional; conditions: ATCC 9972, 48 h; in short: as §2
# [26] = test system: Cryptococcus neoformans; assay: Antifungal activity against Cryptococcus neoformans ATCC 32264 after 48 hrs by broth microdilution technique; assay type: functional; conditions: ATCC 32264, 48 h; in short: as §3
# [27] = test system: Candida albicans; assay: Antifungal activity against Candida albicans ATCC 10231 at 31.2 ug/ml after 24 hrs; assay type: functional; conditions: ATCC 10231, 24 h; in short: as §1
# [28] = test system: Candida albicans; assay: Antifungal activity against Candida albicans CCC 128 after 48 hrs by broth microdilution technique; assay type: functional; conditions: CCC 128, 48 h
# [29] = test system: Aspergillus fumigatus; assay: Antifungal activity against Aspergillus fumigatus ATCC 26934 after 48 hrs by broth microdilution technique; assay type: functional; conditions: ATCC 26934, 48 h; in short: as §2
# [30] = test system: Cryptococcus neoformans; assay: Antifungal activity against Cryptococcus neoformans IM 983040 after 48 hrs by broth microdilution technique; assay type: functional; conditions: IM 983040, 48 h; in short: as §4
# [31] = test system: Saccharomyces cerevisiae; assay: Antifungal activity against Saccharomyces cerevisiae ATCC 9763 after 48 hrs by broth microdilution technique; assay type: functional; conditions: ATCC 9763, 48 h; in short: as §3
# [32] = test system: Cryptococcus neoformans; assay: Antifungal activity against Cryptococcus neoformans IM 972724 after 48 hrs by broth microdilution technique; assay type: functional; conditions: IM 972724, 48 h; in short: as §4
smiles,measurement,setting,value
CCc1ccc2nc(-c3ccccn3)ccc2c1,inhibition at 7.8 µg/mL,[1],50%
same,MFC,[2],62 µg/mL
same,MIC,[2],62 µg/mL
same,MIC50,[3],31.2 µg/mL
same,MIC80,[3],62.5 µg/mL
same,MIC50,[4],62.5 µg/mL
same,MIC80,[4],125 µg/mL
same,MIC50,[5],15.6 µg/mL
same,MIC80,[5],31.2 µg/mL
same,inhibition at 15.6 µg/mL,[6],80%
same,MFC,[7],250 µg/mL
same,MIC,[7],62 µg/mL
same,MIC50,[7],7.8 µg/mL
same,MIC80,[7],15.6 µg/mL
same,MIC50,[8],15.6 µg/mL
same,MIC80,[8],31.2 µg/mL
same,inhibition at 31.2 µg/mL,[9],80%
same,MIC50,[10],31.2 µg/mL
same,MIC80,[10],62.5 µg/mL
same,MIC50,[11],15.6 µg/mL
same,MIC80,[11],31.2 µg/mL
same,MIC50,[12],31.2 µg/mL
same,MFC,[13],62 µg/mL
same,MIC,[13],62 µg/mL
same,inhibition at 15.6 µg/mL,[14],80%
same,MIC50,[15],62.5 µg/mL
same,MIC80,[15],62.5 µg/mL
same,MIC80,[16],62.5 µg/mL
same,MIC50,[17],3.9 µg/mL
same,MIC80,[17],7.8 µg/mL
same,inhibition at 3.9 µg/mL,[18],50%
same,MFC,[19],125 µg/mL
same,MIC,[19],62 µg/mL
same,MFC,[20],> 250 µg/mL
same,MIC,[20],250 µg/mL
same,MIC50,[21],3.9 µg/mL
same,MIC80,[21],7.8 µg/mL
same,MIC50,[22],3.9 µg/mL
same,MIC80,[22],15.6 µg/mL
same,MIC50,[23],7.8 µg/mL
same,MIC80,[23],15.6 µg/mL
same,MIC50,[24],62.5 µg/mL
same,MIC80,[24],62.5 µg/mL
same,MFC,[25],62 µg/mL
same,MIC,[25],62 µg/mL
same,MFC,[26],125 µg/mL
same,MIC,[26],31 µg/mL
same,MIC50,[26],3.9 µg/mL
same,MIC80,[26],15.6 µg/mL
same,inhibition at 31.2 µg/mL,[27],80%
same,MIC50,[28],31.2 µg/mL
same,MIC80,[28],62.5 µg/mL
same,MFC,[29],125 µg/mL
same,MIC,[29],62 µg/mL
same,MIC50,[30],3.9 µg/mL
same,MIC80,[30],7.8 µg/mL
same,MFC,[31],250 µg/mL
same,MIC,[31],62 µg/mL
same,MIC50,[32],3.9 µg/mL
same,MIC80,[32],7.8 µg/mL
